Data published in article PMC8320078 (ACS Omega, 2021).

What was measured:
DPPH assay = conditions: mean ± SD; for DPPH assay TEAC: isolated compounds
Method in brief: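 Reduction of the DPPH free radical by extracts, fractions or isolated compounds, done in 96-well format following a published procedure. Quercetin and ascorbic acid were positive controls and MeOH the negative control. Runs were in triplicate (n = 3), reported as mean ± SD. Total antioxidant capacity was expressed as trolox equivalent antioxidant capacity (TEAC).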

[1] = target: T1, porcine pancreatic lipase (PPL) (Sus scrofa, UniProt P00591); assay: Inhibition of pancreatic lipase; assay type: biochemical; conditions: read-out: lipase assay IC50, mean ± SD
T1 sequence (P00591 1-450): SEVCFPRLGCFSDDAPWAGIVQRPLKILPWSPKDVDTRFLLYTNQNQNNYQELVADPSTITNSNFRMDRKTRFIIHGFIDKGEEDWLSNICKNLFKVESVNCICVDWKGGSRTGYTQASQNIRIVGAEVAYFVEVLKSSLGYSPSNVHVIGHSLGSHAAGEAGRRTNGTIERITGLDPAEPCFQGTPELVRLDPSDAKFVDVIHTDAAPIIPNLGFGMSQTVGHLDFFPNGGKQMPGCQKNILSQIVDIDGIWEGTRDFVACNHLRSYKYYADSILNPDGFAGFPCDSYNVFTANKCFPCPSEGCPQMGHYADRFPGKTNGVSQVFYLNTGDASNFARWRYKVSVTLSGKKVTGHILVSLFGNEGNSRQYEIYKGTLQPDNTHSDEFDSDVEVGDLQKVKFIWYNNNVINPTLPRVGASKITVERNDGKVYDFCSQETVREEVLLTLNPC

α-glucosidase (yeast) = α-glucosidase (yeast) (Saccharomyces cerevisiae, UniProt P53341); assay: Inhibition of α-glucosidase; assay type: biochemical; conditions: read-out: α-glucosidase assay IC50; yeast enzyme; mean ± SD
Sequence of α-glucosidase (yeast) (P53341 whole entry): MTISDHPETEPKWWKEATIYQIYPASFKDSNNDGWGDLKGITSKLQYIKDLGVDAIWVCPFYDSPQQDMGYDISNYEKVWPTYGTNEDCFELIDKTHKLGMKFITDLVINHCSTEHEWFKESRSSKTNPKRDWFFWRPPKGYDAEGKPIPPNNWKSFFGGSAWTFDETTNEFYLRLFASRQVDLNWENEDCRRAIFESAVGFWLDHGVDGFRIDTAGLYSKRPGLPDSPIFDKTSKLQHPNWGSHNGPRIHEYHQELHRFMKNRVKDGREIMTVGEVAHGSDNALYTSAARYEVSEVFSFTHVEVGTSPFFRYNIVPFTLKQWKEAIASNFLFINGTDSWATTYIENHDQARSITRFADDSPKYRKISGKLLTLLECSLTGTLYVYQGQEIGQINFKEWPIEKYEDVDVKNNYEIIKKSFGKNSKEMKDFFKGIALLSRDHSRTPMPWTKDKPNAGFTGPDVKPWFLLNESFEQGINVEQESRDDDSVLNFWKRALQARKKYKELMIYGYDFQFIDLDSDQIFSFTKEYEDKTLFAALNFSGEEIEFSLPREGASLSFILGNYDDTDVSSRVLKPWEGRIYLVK

[2] = system: formation of advanced glycation end products (AGEs), BSA-methylglyoxal model; assay: BSA-methylglyoxal antiglycation assay; assay type: biochemical, bovine; conditions: read-out: BSA-methylglyoxal model IC50; isolated compounds; mean ± SD
ABTS assay = conditions: isolated compounds; mean ± SD
Method in brief: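 ABTS radical-scavenging capacity of isolated compounds, from a modified literature method. Activity was read from a trolox calibration curve (7.78–1000 μM) and expressed as trolox equivalents (μM TE/mM). Ascorbic acid and quercetin served as positive controls, MeOH as negative control. Each sample was run in triplicate (n = 3); values are mean ± SD.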

FRAP assay = conditions: isolated compounds; mean ± SD
Method in brief: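 FRAP: Fe3+ is reduced to Fe2+, which TPTZ chelates to form the Fe2+-TPTZ complex. Activity of isolated compounds was read from a trolox standard curve (7.78–1000 μM) and expressed as μM TE/mM. Quercetin and ascorbic acid were positive controls, MeOH the negative control. Triplicate runs (n = 3); mean ± SD.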

[3] = system: formation of advanced glycation end products (AGEs), BSA-fructose model; assay: BSA-fructose antiglycation assay; assay type: biochemical, bovine; conditions: read-out: BSA-fructose model IC50; isolated compounds; mean ± SD
[4] = system: formation of AGEs induced by glucose or methylglyoxal; conditions: at 100 μM; cited from earlier work

Compound | DPPH assay TEAC (DPPH assay) | IC50 [1] | IC50 (α-glucosidase (yeast)) | IC50 [2] | ABTS assay TEAC (ABTS assay) | FRAP assay TEAC (FRAP assay) | IC50 [3] | DPPH assay EC50 (DPPH assay; extracts/fractions) | efficacy against formation of AGEs [4]
12β-O-benzoyl 3β,8β,12β,14β,20-pentahydroxy-(20S)-pregn-5-ene-3-O-β-D-glucopyranosyl-(1 → 4)-O-β-D-digitaloside [compound 1] | 43.30 ± 3.12 μM TE/mM | > 100 µM | 920 ± 20 µM | > 1300 µM | 12.14 ± 14.86 μM TE/mM | 17.96 ± 4.25 μM TE/mM | 502 ± 70.9 µM | – | –
O=C1O[C@H]([C@@H](O)CO)C(O)=C1O [ascorbic acid, reference compound] | 802.73 ± 32.63 μM TE/mM | – | – | – | 1132.84 ± 20.25 μM TE/mM | 1195.58 ± 4.41 μM TE/mM | – | 2.76 ± 1.63 µg/mL | –
CO[C@@H]1[C@@H](O)[C@H](O[C@H]2CC[C@@]3(C)C(=CC[C@]4(O)[C@@H]3CC[C@]3(C)[C@@H]([C@H](C)O[C@@H]5O[C@H](CO)[C@@H](O)[C@H](OC(=O)CC(C)C)[C@H]5O)CC[C@@]34O)C2)O[C@H](C)[C@@H]1O[C@@H]1O[C@H](CO)[C@@H](O)[C@H](O)[C@H]1O [compound 2, 3β,8β,14β,20-tetrahydroxy-(20S)-pregn-5-ene-3-O-β-D-glucopyranosyl-(1 → 4)-O-β-D-digitaloside-20-O-3-Isoval-β-D-glucopyranoside] | 30.27 ± 2.70 μM TE/mM | > 100 µM | 670 ± 10 µM | > 1300 µM | 9.19 ± 15.59 μM TE/mM | 23.08 ± 1.89 μM TE/mM | – | – | –
O=c1cc(-c2ccc(O)cc2)oc2cc(O)c([C@@H]3O[C@H](CO)[C@@H](O)[C@H](O)[C@H]3O)c(O)c12 [isovitexin] | – | – | – | – | – | – | – | – | over 85%
O=c1c(O)c(-c2ccc(O)c(O)c2)oc2cc(O)cc(O)c12 [quercetin, reference compound] | 953.94 ± 4.17 μM TE/mM | – | – | 847.3 ± 1.04 µM | 1435.38 ± 14.02 μM TE/mM | 1373.75 ± 35.39 μM TE/mM | 50.6 ± 3.9 µM | – | –
O=c1cc(-c2ccc(O)cc2)oc2c([C@@H]3O[C@H](CO)[C@@H](O)[C@H](O)[C@H]3O)c(O)cc(O)c12 [vitexin] | – | – | – | – | – | – | – | – | over 85%
CC[C@H](CC[C@@H](C)[C@H]1CC[C@H]2[C@@H]3CC=C4C[C@@H](O[C@@H]5O[C@H](CO)[C@@H](O)[C@H](O)[C@H]5O)CC[C@]4(C)[C@H]3CC[C@]12C)C(C)C [β-sitosterol-glucoside] | 36.27 ± 10.39 μM TE/mM | – | – | > 1300 µM | 11.81 ± 7.07 μM TE/mM | 66.21 ± 16.25 μM TE/mM | 1032 ± 2.48 µM | – | –
CC[C@H](CC[C@@H](C)[C@H]1CC[C@H]2[C@@H]3CC=C4C[C@@H](O)CC[C@]4(C)[C@H]3CC[C@]12C)C(C)C [β-sitosterol] | 37.87 ± 11.03 μM TE/mM | – | – | > 1300 µM | 3.42 ± 9.77 μM TE/mM | 13.50 ± 3.48 μM TE/mM | > 1300 µM | – | –
